Assay results from ChEMBL document CHEMBL1139360, “Mechanism of p300 specific histone acetyltransferase inhibition by small molecules” (J Med Chem, 2009).

Tests used:
[1] = target: T1, Histone acetyltransferase p300 (Homo sapiens, UniProt Q09472); assay: Inhibition of HAT p300 catalytic domain
[2] = target: T1, Histone acetyltransferase p300; assay: Inhibition of HAT p300 catalytic domain assessed as drug-induced alteration of protein tertiary structure at 2.5 uM by Stern-Volmer plot; design: scale not given: the % may be the effect or the level left
Outline: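 p300 HAT domain (1.2 μM) preincubated 2 min at room temperature with 2.5 μM inhibitor in 20 mM Tris-HCl pH 7.5, 0.2 mM EDTA, 100 mM KCl. Acrylamide added stepwise; fluorescence read at 340 nm (excitation 295 nm) at 20 °C. Ksv taken from a Stern–Volmer plot and tryptophan accessibility from a modified Stern–Volmer plot.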

[3] = target: T1, Histone acetyltransferase p300; assay: Inhibition of HAT p300 catalytic domain activity expressed in Escherichia coli BL21 (DE3) co-transformed with human SirT2 by fluorography/autoradiography assay
[4] = target: T1, Histone acetyltransferase p300; assay: Binding affinity to HAT p300 catalytic domain by isothermal titration calorimetry
Outline: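 ITC at 20 °C. Ligand at 30–35 μM injected into 3 μM p300 HAT domain in 20 mM Tris-HCl pH 7.5, 0.2 mM EDTA, 100 mM KCl. 35 injections, 2 min apart; the first 1 μL injection was discarded. Ligand-into-buffer and buffer-into-buffer blanks were subtracted, and data fitted to a one-set-of-sites model.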

[5] = target: T1, Histone acetyltransferase p300; assay: Binding affinity to HAT p300 catalytic domain by fluorometric titration
Outline: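 p300 HAT domain (aa 1284–1673, 6His, from E. coli BL21(DE3) co-expressing SirT2), 1.2 μM, titrated with ligand in 20 mM Tris-HCl pH 7.5, 0.2 mM EDTA, 100 mM KCl. Tryptophan emission read at 340 nm (excitation 295 nm). Kd obtained by nonlinear least-squares fit; ΔFmax taken from a double-reciprocal plot.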

[6] = target: Histone acetyltransferase KAT2B (Homo sapiens) (UniProt Q92831); assay: Inhibition of HAT PCAF up to 10 uM after 2 mins in absence of acetyl-CoA; design: scale not given: the % may be the effect or the level left
Chain of Histone acetyltransferase KAT2B (Homo sapiens) (Q92831 whole entry, looked up): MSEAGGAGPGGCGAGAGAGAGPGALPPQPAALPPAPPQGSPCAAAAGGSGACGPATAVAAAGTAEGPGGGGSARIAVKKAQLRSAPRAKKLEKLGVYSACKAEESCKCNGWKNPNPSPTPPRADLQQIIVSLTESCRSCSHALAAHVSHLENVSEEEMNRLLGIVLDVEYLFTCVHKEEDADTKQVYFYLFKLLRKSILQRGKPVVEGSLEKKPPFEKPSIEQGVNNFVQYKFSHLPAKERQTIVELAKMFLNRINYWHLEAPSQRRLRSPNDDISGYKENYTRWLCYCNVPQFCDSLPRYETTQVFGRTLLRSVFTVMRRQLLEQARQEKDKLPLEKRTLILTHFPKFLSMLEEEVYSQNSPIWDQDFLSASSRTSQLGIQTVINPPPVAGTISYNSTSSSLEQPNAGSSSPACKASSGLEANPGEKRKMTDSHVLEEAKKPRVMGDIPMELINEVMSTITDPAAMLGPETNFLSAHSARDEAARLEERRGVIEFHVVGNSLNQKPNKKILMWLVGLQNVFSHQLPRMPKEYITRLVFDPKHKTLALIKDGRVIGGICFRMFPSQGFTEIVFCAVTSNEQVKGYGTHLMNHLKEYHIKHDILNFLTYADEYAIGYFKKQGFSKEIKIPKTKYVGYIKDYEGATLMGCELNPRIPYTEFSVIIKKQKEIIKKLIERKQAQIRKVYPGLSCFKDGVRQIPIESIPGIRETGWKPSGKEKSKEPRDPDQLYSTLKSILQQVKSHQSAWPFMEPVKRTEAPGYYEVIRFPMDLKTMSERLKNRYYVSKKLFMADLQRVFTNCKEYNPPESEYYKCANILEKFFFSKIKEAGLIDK
Outline: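 PCAF preincubated with inhibitor at 10 μM without acetyl-CoA over a time course, then assayed for HAT activity on purified HeLa core histones in triplicate. Activity compared with a DMSO control.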

[7] = target: Histone acetyltransferase KAT2B (Homo sapiens) (UniProt Q92831); assay: Inhibition of HAT PCAF up to 40 uM relative to control; design: scale not given: the % may be the effect or the level left
Outline: (§1)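 Filter-binding HAT assay with PCAF, purified HeLa core histones and ³H-acetyl-CoA, run at increasing inhibitor concentrations. Activity compared with a DMSO solvent control.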

[8] = target: Histone acetyltransferase KAT2B (Homo sapiens) (UniProt Q92831); assay: Inhibition of HAT PCAF relative to control; design: scale not given: the % may be the effect or the level left
Outline: as §1

T1 sequence (Q09472 whole entry, the tested form may be a part): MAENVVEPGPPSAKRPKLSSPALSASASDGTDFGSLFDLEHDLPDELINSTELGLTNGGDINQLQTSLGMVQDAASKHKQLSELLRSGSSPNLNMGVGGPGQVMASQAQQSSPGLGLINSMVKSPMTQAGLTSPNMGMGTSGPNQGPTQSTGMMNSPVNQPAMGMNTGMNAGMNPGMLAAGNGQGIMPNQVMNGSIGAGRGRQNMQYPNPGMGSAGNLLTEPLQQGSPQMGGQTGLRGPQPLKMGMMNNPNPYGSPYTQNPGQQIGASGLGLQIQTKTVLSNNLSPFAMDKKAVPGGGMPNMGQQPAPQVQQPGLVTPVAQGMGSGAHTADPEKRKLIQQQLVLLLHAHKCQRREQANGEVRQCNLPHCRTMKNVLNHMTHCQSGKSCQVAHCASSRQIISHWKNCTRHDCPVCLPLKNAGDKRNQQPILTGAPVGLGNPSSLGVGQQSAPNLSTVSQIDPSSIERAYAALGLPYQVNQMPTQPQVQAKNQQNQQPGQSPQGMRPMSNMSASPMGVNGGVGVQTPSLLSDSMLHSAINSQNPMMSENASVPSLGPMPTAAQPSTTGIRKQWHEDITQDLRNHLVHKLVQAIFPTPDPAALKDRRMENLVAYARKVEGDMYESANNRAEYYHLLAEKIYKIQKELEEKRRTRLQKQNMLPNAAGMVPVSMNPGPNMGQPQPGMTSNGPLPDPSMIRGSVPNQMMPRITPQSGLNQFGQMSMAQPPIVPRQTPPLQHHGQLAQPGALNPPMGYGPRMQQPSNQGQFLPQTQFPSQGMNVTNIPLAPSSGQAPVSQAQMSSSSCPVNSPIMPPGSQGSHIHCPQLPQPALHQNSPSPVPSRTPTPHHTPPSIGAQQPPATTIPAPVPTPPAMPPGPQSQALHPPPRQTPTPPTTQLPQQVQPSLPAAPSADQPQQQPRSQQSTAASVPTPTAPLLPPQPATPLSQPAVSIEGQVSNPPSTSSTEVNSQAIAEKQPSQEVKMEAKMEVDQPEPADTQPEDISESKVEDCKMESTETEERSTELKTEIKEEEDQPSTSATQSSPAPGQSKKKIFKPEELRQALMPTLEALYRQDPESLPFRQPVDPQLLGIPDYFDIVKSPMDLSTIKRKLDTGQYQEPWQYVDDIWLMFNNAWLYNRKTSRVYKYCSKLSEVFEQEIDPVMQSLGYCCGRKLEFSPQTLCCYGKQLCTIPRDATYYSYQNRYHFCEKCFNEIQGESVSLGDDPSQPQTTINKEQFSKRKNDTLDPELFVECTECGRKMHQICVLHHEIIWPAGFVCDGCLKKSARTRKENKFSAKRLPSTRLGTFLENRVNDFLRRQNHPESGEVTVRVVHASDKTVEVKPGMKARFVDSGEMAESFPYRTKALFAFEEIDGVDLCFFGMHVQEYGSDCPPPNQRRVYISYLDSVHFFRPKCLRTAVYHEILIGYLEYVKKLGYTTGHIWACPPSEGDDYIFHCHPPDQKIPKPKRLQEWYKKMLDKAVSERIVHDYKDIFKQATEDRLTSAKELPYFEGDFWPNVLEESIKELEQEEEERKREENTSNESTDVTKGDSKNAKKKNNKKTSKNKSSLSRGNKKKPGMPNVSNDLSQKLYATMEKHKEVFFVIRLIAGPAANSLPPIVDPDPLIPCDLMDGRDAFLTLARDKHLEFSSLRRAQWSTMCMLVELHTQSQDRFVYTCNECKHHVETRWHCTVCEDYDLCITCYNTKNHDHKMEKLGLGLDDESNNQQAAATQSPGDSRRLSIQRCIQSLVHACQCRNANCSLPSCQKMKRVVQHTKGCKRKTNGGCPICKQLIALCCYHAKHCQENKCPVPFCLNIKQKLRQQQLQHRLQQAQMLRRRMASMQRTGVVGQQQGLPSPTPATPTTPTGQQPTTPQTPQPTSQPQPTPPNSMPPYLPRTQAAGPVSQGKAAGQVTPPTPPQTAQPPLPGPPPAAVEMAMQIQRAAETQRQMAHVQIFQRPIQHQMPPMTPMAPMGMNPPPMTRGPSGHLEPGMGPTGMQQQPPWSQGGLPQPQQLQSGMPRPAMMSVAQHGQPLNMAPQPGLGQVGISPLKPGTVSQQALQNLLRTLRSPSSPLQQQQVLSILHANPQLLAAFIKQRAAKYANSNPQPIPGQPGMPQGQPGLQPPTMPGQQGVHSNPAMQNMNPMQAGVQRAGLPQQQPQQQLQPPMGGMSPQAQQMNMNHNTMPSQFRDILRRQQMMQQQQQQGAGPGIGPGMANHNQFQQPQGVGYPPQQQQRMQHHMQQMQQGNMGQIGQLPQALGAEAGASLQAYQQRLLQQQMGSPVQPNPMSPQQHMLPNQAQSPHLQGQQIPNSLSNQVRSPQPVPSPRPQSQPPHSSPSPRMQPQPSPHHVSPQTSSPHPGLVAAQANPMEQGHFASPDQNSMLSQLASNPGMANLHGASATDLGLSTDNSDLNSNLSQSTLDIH

Row | Ki [1] [µM] | Activity [2] [%] | Activity [3] | Kd [4] [µM] | Kd [5] [µM] | Activity [6] [%] | Activity [7] [%] | Activity [8] [%] | Compound
1 | 4.9 | 78 | Dose-dependent effect | 6.6 | 1.8 | 80 | 90 | – | C=C(C)[C@@H](CC=C(C)C)C[C@@]12C[C@@H](CC=C(C)C)C(C)(C)[C@@](CC=C(C)C)(C(=O)C(C(=O)c3ccc(O)c(O)c3)=C1O)C2=O [GARCINOL]
2 | 3.9 | 75 | Dose-dependent effect | 5.9 | 1.1 | – | – | 50 | CC(C)=CC[C@H]1C[C@@]23C[C@@H](CC=C(C)C)C(C)(C)[C@@](CC=C(C)C)(C(=O)C(C(=O)c4ccc(O)c(O)c4)=C2OC1(C)C)C3=O [CAMBOGIN]
